From ChEMBL document CHEMBL4364301 (Eur J Med Chem, 2019)

Tests used:
Assay type in all cases: functional
DU-145 [1] = test: Antiproliferative activity against human DU145 cells assessed as reduction in cell growth incubated for 96 hrs by propidium iodide based 2D monolayer assay; settings: DU-145, 96 h
Method in brief: (§1)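 After 24 h recovery, compound in medium or medium alone (control wells) was added at 10 half-log concentrations from 0.0032 to 100 µM, in triplicate, with at most 0.3% DMSO. After 96 h, wells were PBS-washed, stained with 7 µg/ml PI and 0.1% Triton X-100, and fluorescence read at 530/620 nm. IC50 came from a 4-parameter fit, geometric mean.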

CWR22R [2] = test: Antiproliferative activity against human 22Rv1 cells assessed as reduction in cell growth incubated for 96 hrs by propidium iodide based 2D monolayer assay; settings: 22Rv1, 96 h; method in brief: as §1
LNCaP [3] = test: Antiproliferative activity against human LNCAP cells assessed as reduction in cell growth incubated for 96 hrs by propidium iodide based 2D monolayer assay; method in brief: as §1
VCaP [4] = test: Antiproliferative activity against human VCaP cells assessed as reduction in cell growth incubated for 96 hrs by propidium iodide based 2D monolayer assay
Method in brief: (§2)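 VCaP cells in RPMI 1640 with 10% FCS at 37 °C, 5% CO2, seeded 4,000–20,000 cells/well and left 24 h before dosing. Compounds from DMSO stocks were diluted in half-log steps in medium, 10 concentrations 0.0032–100 μM, triplicate wells, max 0.3% DMSO. After 96 h, cells were washed, stained with 7 μg/ml propidium iodide plus 0.1% Triton X-100 for 1–2 h at room temperature, and fluorescence read at ex 530/em 620 nm.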

VCaP [5] = test: Antiproliferative activity against human VCaP cells assessed as T/C value at 3.2 x 10^-3 uM incubated for 96 hrs by propidium iodide based 2D monolayer assay; method in brief: as §2
VCaP [6] = test: Antiproliferative activity against human VCaP cells assessed as T/C value at 3.2 x 10^-2 uM incubated for 96 hrs by propidium iodide based 2D monolayer assay; method in brief: as §2
VCaP [7] = test: Antiproliferative activity against human VCaP cells assessed as T/C value at 1 x 10^-1 uM incubated for 96 hrs by propidium iodide based 2D monolayer assay
Method in brief: (§3)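 Cells were kept in RPMI 1640 with 25 mM HEPES, 10% FCS and gentamicin at 37 °C under 5% CO2, and plated at 4,000-20,000 cells/well. After 24 h recovery, compound in medium or medium alone (control wells) was added at 10 half-log concentrations from 0.0032 to 100 µM, in triplicate, with at most 0.3% DMSO. After 96 h, wells were PBS-washed, stained with 7 µg/ml PI and 0.1% Triton X-100, and fluorescence read at 530/620 nm. IC50 came from a 4-parameter fit, geometric mean.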

VCaP [8] = test: Antiproliferative activity against human VCaP cells assessed as T/C value at 3.2 x 10^-1 uM incubated for 96 hrs by propidium iodide based 2D monolayer assay; method in brief: as §2
VCaP [9] = test: Antiproliferative activity against human VCaP cells assessed as T/C value at 1 x 10^1 uM incubated for 96 hrs by propidium iodide based 2D monolayer assay; method in brief: as §3
VCaP [10] = test: Antiproliferative activity against human VCaP cells assessed as T/C value at 3.2 x 10^1 uM incubated for 96 hrs by propidium iodide based 2D monolayer assay; method in brief: as §2
VCaP [11] = test: Antiproliferative activity against human VCaP cells assessed as T/C value at 1 x 10^2 uM incubated for 96 hrs by propidium iodide based 2D monolayer assay; method in brief: as §3
LNCaP [12] = test: Antiproliferative activity against human LNCAP cells assessed as T/C value at 3.2 x 10^-3 uM incubated for 96 hrs by propidium iodide based 2D monolayer assay; method in brief: as §3
LNCaP [13] = test: Antiproliferative activity against human LNCAP cells assessed as T/C value at 3.2 x 10^-2 uM incubated for 96 hrs by propidium iodide based 2D monolayer assay; method in brief: as §3
LNCaP [14] = test: Antiproliferative activity against human LNCAP cells assessed as T/C value at 1 x 10^-1 uM incubated for 96 hrs by propidium iodide based 2D monolayer assay; method in brief: as §3
LNCaP [15] = test: Antiproliferative activity against human LNCAP cells assessed as T/C value at 3.2 x 10^-1 uM incubated for 96 hrs by propidium iodide based 2D monolayer assay; method in brief: as §3
LNCaP [16] = test: Antiproliferative activity against human LNCAP cells assessed as T/C value at 3.2 uM incubated for 96 hrs by propidium iodide based 2D monolayer assay; method in brief: as §3
LNCaP [17] = test: Antiproliferative activity against human LNCAP cells assessed as T/C value at 3.2 x 10^1 uM incubated for 96 hrs by propidium iodide based 2D monolayer assay; method in brief: as §3
CWR22R [18] = test: Antiproliferative activity against human 22Rv1 cells assessed as T/C value at 3.2 x 10^-3 uM incubated for 96 hrs by propidium iodide based 2D monolayer assay; method in brief: as §3
CWR22R [19] = test: Antiproliferative activity against human 22Rv1 cells assessed as T/C value at 1 x 10^-2 uM incubated for 96 hrs by propidium iodide based 2D monolayer assay; method in brief: as §3
CWR22R [20] = test: Antiproliferative activity against human 22Rv1 cells assessed as T/C value at 3.2 x 10^-2 uM incubated for 96 hrs by propidium iodide based 2D monolayer assay; method in brief: as §3
CWR22R [21] = test: Antiproliferative activity against human 22Rv1 cells assessed as T/C value at 1 x 10^-1 uM incubated for 96 hrs by propidium iodide based 2D monolayer assay; method in brief: as §3
CWR22R [22] = test: Antiproliferative activity against human 22Rv1 cells assessed as T/C value at 3.2 x 10^-1 uM incubated for 96 hrs by propidium iodide based 2D monolayer assay; method in brief: as §3
CWR22R [23] = test: Antiproliferative activity against human 22Rv1 cells assessed as T/C value at 1 uM incubated for 96 hrs by propidium iodide based 2D monolayer assay; method in brief: as §3
CWR22R [24] = test: Antiproliferative activity against human 22Rv1 cells assessed as T/C value at 3.2 uM incubated for 96 hrs by propidium iodide based 2D monolayer assay; method in brief: as §3
CWR22R [25] = test: Antiproliferative activity against human 22Rv1 cells assessed as T/C value at 1 x 10^1 uM incubated for 96 hrs by propidium iodide based 2D monolayer assay; method in brief: as §3
CWR22R [26] = test: Antiproliferative activity against human 22Rv1 cells assessed as T/C value at 1 x 10^2 uM incubated for 96 hrs by propidium iodide based 2D monolayer assay; method in brief: as §3
DU-145 [27] = test: Antiproliferative activity against human DU145 cells assessed as T/C value at 3.2 x 10^-3 uM incubated for 96 hrs by propidium iodide based 2D monolayer assay; method in brief: as §1
DU-145 [28] = test: Antiproliferative activity against human DU145 cells assessed as T/C value at 1 x 10^-2 uM incubated for 96 hrs by propidium iodide based 2D monolayer assay; method in brief: as §1
DU-145 [29] = test: Antiproliferative activity against human DU145 cells assessed as T/C value at 3.2 x 10^-2 uM incubated for 96 hrs by propidium iodide based 2D monolayer assay; method in brief: as §1
DU-145 [30] = test: Antiproliferative activity against human DU145 cells assessed as T/C value at 1 uM incubated for 96 hrs by propidium iodide based 2D monolayer assay; method in brief: as §1
DU-145 [31] = test: Antiproliferative activity against human DU145 cells assessed as T/C value at 3.2 uM incubated for 96 hrs by propidium iodide based 2D monolayer assay; method in brief: as §3

Compound | IC50 (DU-145 [1]) [µM] | IC70 (DU-145 [1]) [µM] | IC50 (CWR22R [2]) [µM] | IC70 (CWR22R [2]) [µM] | IC50 (LNCaP [3]) [µM] | IC70 (LNCaP [3]) [µM] | IC50 (VCaP [4]) [µM] | IC70 (VCaP [4]) [µM] | T/C (VCaP [5]) | T/C (VCaP [6]) | T/C (VCaP [7]) | T/C (VCaP [8]) | T/C (VCaP [9]) [%] | T/C (VCaP [10]) | T/C (VCaP [11]) | T/C (LNCaP [12]) | T/C (LNCaP [13]) | T/C (LNCaP [14]) | T/C (LNCaP [15]) | T/C (LNCaP [16]) | other results
CC1(C)C(=O)N(c2ccc(C#N)cc2C(F)(F)F)C(=S)N1c1cccc(S(F)(F)(F)(F)F)c1 | 100 | > 100 | 100 | > 100 | 4.1 | 19.9 | 100 | > 100 | 106% | 88% | 88% | 89% | 59 | 57% | 57% | 83% | 103% | 94% | 85% | 54% | T/C (LNCaP [17]): 32%; T/C (CWR22R [18]): 104%; T/C (CWR22R [19]): 104%; T/C (CWR22R [20]): 107%; T/C (CWR22R [21]): 102%; T/C (CWR22R [22]): 101%; T/C (CWR22R [23]): 97%; T/C (CWR22R [24]): 93%; T/C (CWR22R [25]): 60%; T/C (CWR22R [26]): 51%; T/C (DU-145 [27]): 102%; T/C (DU-145 [28]): 104%; T/C (DU-145 [29]): 107%; T/C (DU-145 [30]): 112%; T/C (DU-145 [31]): 116%
CC1(C)C(=O)N(c2ccc(C#N)cc2C(F)(F)F)C(=S)N1c1ccc(S(F)(F)(F)(F)F)cc1 | 12.7 | 29.1 | 5.4 | 8.45 | 3 | 5.34 | 100 | > 100 | 93% | 103% | 103% | 89% | 59 | 64% | 47% | 76% | 78% | 77% | 82% | 51% | T/C (LNCaP [17]): 10%; T/C (CWR22R [18]): 106%; T/C (CWR22R [19]): 104%; T/C (CWR22R [20]): 104%; T/C (CWR22R [21]): 98%; T/C (CWR22R [22]): 101%; T/C (CWR22R [23]): 99%; T/C (CWR22R [24]): 78%; T/C (CWR22R [25]): 25%; T/C (CWR22R [26]): 12%; T/C (DU-145 [27]): 105%; T/C (DU-145 [28]): 111%; T/C (DU-145 [29]): 111%; T/C (DU-145 [30]): 104%; T/C (DU-145 [31]): 102%
CC1(C)C(=O)N(c2cccc(S(F)(F)(F)(F)F)c2)C(=S)N1c1cccc(C(F)(F)F)c1 | 100 | > 100 | 100 | > 100 | 3.4 | 4.31 | 100 | > 100 | 104% | 87% | 80% | 87% | 74 | 63% | 60% | 92% | 73% | 91% | 80% | 63% | T/C (LNCaP [17]): 33%; T/C (CWR22R [18]): 94%; T/C (CWR22R [19]): 96%; T/C (CWR22R [20]): 96%; T/C (CWR22R [21]): 96%; T/C (CWR22R [22]): 98%; T/C (CWR22R [23]): 85%; T/C (CWR22R [24]): 79%; T/C (CWR22R [25]): 69%; T/C (CWR22R [26]): 55%; T/C (DU-145 [27]): 101%; T/C (DU-145 [28]): 94%; T/C (DU-145 [29]): 96%; T/C (DU-145 [30]): 108%; T/C (DU-145 [31]): 105%
CC(O)(COc1cccc(S(F)(F)(F)(F)F)c1)C(=O)Nc1ccc([N+](=O)[O-])c(C(F)(F)F)c1 (racemic) | 7.4 | 7.24 to 8.54 | 5.4 | 5.77 to 6.98 | 3.3 | 4.37 to 5.15 | 5.3 | 7.82 to 8.69 | 103 - 109% | 86 - 107% | 94 - 115% | 94 - 113% | 22 | 2 - 4% | 5 - 11% | 92 - 98% | 92 - 95% | 87 - 113% | 100 - 103% | 54 - 71% | T/C (LNCaP [17]): -1%; T/C (CWR22R [18]): 97 - 104%; T/C (CWR22R [19]): 100 - 106%; T/C (CWR22R [20]): 108 - 110%; T/C (CWR22R [21]): 106 - 110%; T/C (CWR22R [22]): 107 - 111%; T/C (CWR22R [23]): 101 - 109%; T/C (CWR22R [24]): 62 - 92%; T/C (CWR22R [25]): 13 - 14%; T/C (CWR22R [26]): 2 - 3%; T/C (DU-145 [27]): 111 - 116%; T/C (DU-145 [28]): 115 - 122%; T/C (DU-145 [29]): 116 - 124%; T/C (DU-145 [30]): 122 - 125%; T/C (DU-145 [31]): 116%
